Assay results as given in article PMC8799877 (Acta Pharmaceutica Sinica. B, 2021).

What was measured:
BRD4(2) = BRD4(2) (Homo sapiens, UniProt O60885); assay: HTRF bromodomain binding assay, BRD4
BRD4(1) = BRD4(1) (Homo sapiens, UniProt O60885); assay: HTRF bromodomain binding assay, BRD4
[1] = tested on: TGF-β1/Smad2/3 signaling pathway; assay: Ang II-induced TGF-β1/Smad2/3 signaling in NRCFs; format: cell-based, rat; settings: pretreatment, Western blot
In short: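 Fibroblasts from hearts of 1–3-day-old neonatal SD rats: trypsin (0.8 mg/mL, 4 °C overnight), then collagenase II (0.8 mg/mL), 2 h differential plating. Treated cells lysed in RIPA, protein by BCA, 10% SDS-PAGE, nitrocellulose, 5% nonfat milk block 2 h, primary antibodies 4 °C overnight, secondary 1:10,000 2 h, chemiluminescence, densitometry.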

BRD4 = BRD4 (Rattus norvegicus, UniProt A0A8I6A216); assay: Cellular thermal shift assay; format: cell-based; settings: NRCFs, 10 μmol/L, 4 h, heated from 43 to 61 °C
NRCFs [2] = assay: Ang II-induced cardiac fibroblast activation; format: cell-based, rat; settings: immunofluorescent staining
In short: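 Treated neonatal rat cardiac fibroblasts fixed in 4% paraformaldehyde overnight, permeabilised with 0.1% Triton X-100 10 min, blocked in 5% BSA 20 min. Anti-α-SMA (1:300) at 4 °C overnight, then Alexa Fluor 488 goat anti-rabbit IgG (1:200) 2 h in the dark, DAPI 15 min. Imaged by laser confocal microscopy; n = 3.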

NRCFs [3] = assay: Wound scratch migration assay; format: cell-based, rat; settings: C-34 1 μmol/L or JQ1 0.2 μmol/L, Ang II 12 or 24 h
[4] = tested on: MV4-11 and RS411 acute leukemia xenograft models; settings: 5 mg/kg; cited from earlier work
[5] = MTT cytotoxicity / cell viability in NRCMs; format: cell-based; settings: Sprague-Dawley, rat, primary neonatal rat cardiac myocytes (NRCMs)
[6] = In vivo pharmacokinetic study; set-up: species or system male Sprague-Dawley rats; settings: for CL_F_pred / Vz_F_pred: rats
In short: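 Male SD rats (n = 3) dosed iv at 2 mg/kg or orally at 10 mg/kg. Plasma separated by centrifugation at 4 °C, 6000 rpm, 8 min, and analysed by LC–MS. Parameters reported as mean ± SD.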

[7] = MTT cytotoxicity / cell viability in NRCFs; format: cell-based; settings: Sprague-Dawley, rat, primary neonatal rat cardiac fibroblasts (NRCFs)
[8] = male, Sprague-Dawley, rat, plasma, iv, 2 mg/kg
[9] = male, Sprague-Dawley, rat, plasma, po, 10 mg/kg

IC50 (BRD4(2)) | SMILES | other results
0.589 ± 0.052 µM | NS(=O)(=O)c1ccccc1Nc1nc(-c2ccc(F)cc2)c2ccccc2n1 [Compound 29] | IC50 (BRD4(1)): 0.615 ± 0.127 µM
8.12 ± 0.084 µM | COc1ccc(-c2nc(Nc3ccc(S(N)(=O)=O)cc3)nc3ccccc23)cc1 [Compound 35, 4-((4-(4-Methoxyphenyl)quinazolin-2-yl)amino)benzenesulfonamide] | 
19.7 ± 1.3 µM | NS(=O)(=O)c1ccc(Nc2nc(-c3ccccc3Cl)c3ccccc3n2)cc1 [Compound 23] | 
 | Cc1sc2c(c1C)C(c1ccc(Cl)cc1)=N[C@@H](CC(=O)OC(C)(C)C)c1nnc(C)n1-2 [JQ1] | Ang II-induced upregulation of TGF-β1, p-Smad2 and p-Smad3 [1]: comparable to those by JQ1 treatment; BRD4 thermal stabilization (CETSA, Western blot) (BRD4): in close accordance with that obtained for JQ1; α-SMA fluorescence intensity after Ang II stimulation (NRCFs [2]): this effect was reversed; Ang II-induced cell migration (wound scratch assay) (NRCFs [3]): effectively inhibited the enhanced cell migration induced by Ang II
9.04 ± 0.956 µM | COC(=O)c1ccc(CNc2nc(-c3ccc(Cl)cc3)c3ccccc3n2)cc1 [Compound 11] | 
0.925 ± 0.081 µM | O=C(O)c1ccc(Nc2nc(-c3ccc(F)cc3)c3ccccc3n2)cc1 [Compound 43, 4-((4-(4-Fluorophenyl)quinazolin-2-yl)amino)benzoic acid] | IC50 (BRD4(1)): 4.47 ± 0.361 µM
> 20 µM | NS(=O)(=O)c1cccc(Nc2nc(-c3ccc(Cl)cc3)c3ccccc3n2)c1 [Compound 21] | 
13.6 ± 1.13 µM | Cc1ccc(-c2nc(Nc3ccc(S(N)(=O)=O)cc3)nc3ccc(C)cc23)cc1 [Compound 34, 4-((6-Methyl-4-(p-tolyl)quinazolin-2-yl)amino)benzenesulfonamide] | 
3.33 ± 0.522 µM | COC(=O)c1ccc(-c2nc(Nc3ccccc3S(N)(=O)=O)nc3ccccc23)cc1 [Compound 39] | 
3.05 ± 0.484 µM | O=C(O)c1ccc(Nc2nc(-c3ccc(Cl)cc3)c3ccccc3n2)cc1 [Compound 13] | 
9.85 ± 0.993 µM | NS(=O)(=O)c1ccc(Nc2nc(Nc3ccc(Br)cc3)c3ccccc3n2)cc1 [Compound 52] | fold decrease on potency vs compound 26 (BRD4(2) IC50) (BRD4(2); vs compound 26): ~6 fold
18.63 ± 0.047 µM | NS(=O)(=O)c1ccc(CCNc2nc(-c3ccc(F)cc3)c3ccccc3n2)cc1 [Compound 47] | 
1.53 ± 0.185 µM | NS(=O)(=O)c1ccc(Nc2nc(-c3ccc(Cl)cc3)c3ccccc3n2)cc1 [Compound 19] | fold more active in comparison to compound 15 (BRD4(2) IC50) (BRD4(2); vs compound 15): about 7 fold; IC50 (BRD4(1)): 3.37 ± 0.528 µM
0.424 ± 0.038 µM | NS(=O)(=O)c1ccc(Nc2nc(-c3ccc(C(F)(F)F)cc3)c3ccccc3n2)cc1 [Compound 31] | IC50 (BRD4(1)): 0.687 ± 0.054 µM
8.314 ± 0.016 µM | OCCNc1nc(-c2ccc(Cl)cc2)c2ccccc2n1 [Compound 6] | 
5.27 ± 0.367 µM | CC(C)c1ccc(Nc2nc(-c3ccc(F)cc3)c3ccccc3n2)cc1 [Compound 45] | 
1.63 ± 0.212 µM | NS(=O)(=O)c1ccc(Nc2nc(-c3ccc(Br)cc3)c3ccccc3n2)cc1 [Compound 26] | IC50 (BRD4(1)): 1.6 ± 0.205 µM
12.9 ± 0.947 µM | CC(C)c1ccc(Nc2nc(-c3ccc(Cl)cc3)c3ccccc3n2)cc1 [Compound 17] | 
14.8 ± 1.17 µM | Clc1ccc(-c2nc(NCCc3c[nH]c4ccccc34)nc3ccccc23)cc1 [Compound 9] | 
8.62 ± 0.164 µM | Cc1ccc(Nc2nc(-c3ccc(Cl)cc3)c3ccccc3n2)cc1 [Compound 16] | 
6.69 ± 0.825 µM | O=S(=O)(c1ccccc1Nc1nc(-c2ccc(F)cc2)c2ccccc2n1)N1CCOCC1 [Compound 48] | 
7.02 ± 0.517 µM | Clc1ccc(-c2nc(Nc3ccc(Br)cc3)nc3ccccc23)cc1 [Compound 18] | 
7.62 ± 0.882 µM | COC(=O)c1cccc(-c2nc(Nc3ccc(S(N)(=O)=O)cc3)nc3ccccc23)c1 [Compound 40] | 
13.3 ± 1.12 µM | Clc1ccc(-c2nc(NCc3ccco3)nc3ccccc23)cc1 [Compound 10] | 

IC50 (BRD4(2)) | SMILES | other results
15.1 ± 1.18 µM | NS(=O)(=O)c1ccc(Nc2nc(-c3cccc(Cl)c3)c3ccccc3n2)cc1 [Compound 24] | 
3.21 ± 0.206 µM | NS(=O)(=O)c1ccccc1Nc1nc(-c2ccc(Br)cc2)c2ccccc2n1 [Compound 27] | 
1.33 ± 0.628 µM | O=S(=O)(c1ccc(Nc2nc(-c3ccc(F)cc3)c3ccccc3n2)cc1)N1CCOCC1 [Compound 49] | IC50 (BRD4(1)): 5.95 ± 0.248 µM
5.17 ± 0.614 µM | COC(=O)c1ccc(-c2nc(Nc3ccc(S(N)(=O)=O)cc3)nc3ccccc23)cc1 [Compound 38] | 
3.65 ± 0.562 µM | CNC(=O)c1ccc(-c2nc(Nc3ccc(S(N)(=O)=O)cc3)nc3ccccc23)cc1 [Compound 37] | 
4.76 ± 0.678 µM | NS(=O)(=O)c1ccc(Nc2nc(-c3cccc4ccccc34)c3ccccc3n2)cc1 [Compound 41, 4-((4-(Naphthalen-1-yl)quinazolin-2-yl)amino)benzenesulfonamide] | 
7.05 ± 0.848 µM | COC(=O)c1ccc(Nc2nc(-c3ccc(Cl)cc3)c3ccccc3n2)cc1 [Compound 12] | 
 | Cc1nnc2n1-c1sc(C#Cc3cnn(CCCC#Cc4cccc5c4CN(C4CCC(=O)NC4=O)C5=O)c3)c(Cc3ccccc3)c1COC2 (stereo not drawn) [QCA570] | tumor regression [4]: complete and long-lasting tumor regression
4.55 ± 0.658 µM | NC(=O)CNc1nc(-c2ccc(Cl)cc2)c2ccccc2n1 [Compound 8] | fold more potent than compound 5 (BRD4(2) IC50) (BRD4(2); vs compound 5): about 4 fold
3.07 ± 0.584 µM | O=C(c1ccc(Nc2nc(-c3ccc(F)cc3)c3ccccc3n2)cc1)N1CCOCC1 [Compound 50] | 
6.12 ± 0.258 µM | NS(=O)(=O)c1ccc(CNc2nc(-c3ccc(F)cc3)c3ccccc3n2)cc1 [Compound 46] | 
10.3 ± 1.01 µM | NS(=O)(=O)c1ccc(Nc2nc(-c3ccccc3)c3ccccc3n2)cc1 [Compound 32, 4-((4-Phenylquinazolin-2-yl)amino)benzenesulfonamide] | 
3.88 ± 0.589 µM | O=S(=O)(c1ccc(Nc2nc(-c3ccc(Cl)cc3)c3ccccc3n2)cc1)N1CCOCC1 [Compound 20] | 
10.6 ± 0.367 µM | Clc1ccc(-c2nc(Nc3ccccc3)nc3ccccc23)cc1 [Compound 15] | 
9.91 ± 0.996 µM | COc1ccc(-c2nc(Nc3ccccc3S(N)(=O)=O)nc3ccccc23)cc1 [Compound 36] | 
0.242 ± 0.049 µM | NS(=O)(=O)c1ccc(Nc2nc(-c3ccc(F)cc3)c3ccccc3n2)cc1 [Compound 28] | BRD4 thermal stabilization (CETSA, Western blot) (BRD4): could efficiently stabilize BRD4 from 43 to 61 °C; IC50 at 24 h [5]: 19.1 ± 1.4 µM; IC50 (BRD4(1)): 0.286 ± 0.046 µM; AUC(0-inf) [6, 8]: 7130 ng·h/mL; AUC(0-t) [6, 8]: 7100 ng·h/mL; Cmax [6, 8]: 2820 ng/mL; MRT last [6, 8]: 3.46 h; half-life [6, 8]: 3.13 h; bioavailability ([6]; male, Sprague-Dawley, rat, plasma, oral, 10 mg/kg): 43.1%; AUC(0-inf) [6, 9]: 15400 ng·h/mL; AUC(0-t) [6, 9]: 15300 ng·h/mL; Cmax [6, 9]: 2170 ng/mL; MRT last [6, 9]: 4.27 h; Tmax [6, 9]: 2.67 h; half-life [6, 9]: 1.77 h; CL_F_pred ([6]; iv 2 mg/kg): 4.67 mL/min/kg; Vz_F_pred ([6]; iv 2 mg/kg): 1.27 L/kg; CL_F_pred ([6]; po 10 mg/kg): 12 mL/min/kg; Vz_F_pred ([6]; po 10 mg/kg): 1.77 L/kg; IC50 at 24 h [7]: 48.2 ± 1.68 µM
2.07 ± 0.625 µM | O=C(O)c1ccc(CNc2nc(-c3ccc(F)cc3)c3ccccc3n2)cc1 [Compound 44, 4-(((4-(4-Fluorophenyl)quinazolin-2-yl)amino)methyl)benzoic acid] | IC50 (BRD4(1)): 5.13 ± 0.626 µM
4.31 ± 0.18 µM | Oc1ccc(Nc2nc(-c3ccc(Cl)cc3)c3ccccc3n2)cc1 [Compound 14] | 
> 20 µM | NS(=O)(=O)c1ccc(Nc2nc(-c3ccc(OCc4ccccc4)cc3)c3ccccc3n2)cc1 [Compound 42, 4-((4-(4-(Benzyloxy)phenyl)quinazolin-2-yl)amino)benzenesulfonamide] | 
3.23 ± 0.089 µM | Cc1ccc(-c2nc(Nc3ccc(S(N)(=O)=O)cc3)nc3ccccc23)cc1 [Compound 33, 4-((4-(p-Tolyl)quinazolin-2-yl)amino)benzenesulfonamide] | 
12.6 ± 0.307 µM | Cc1ccc2nc(Nc3ccc(S(N)(=O)=O)cc3)nc(-c3ccc(Cl)cc3)c2c1 [Compound 25] | 
0.688 ± 0.016 µM | N#Cc1ccc(-c2nc(Nc3ccc(S(N)(=O)=O)cc3)nc3ccccc23)cc1 [Compound 30] | IC50 (BRD4(1)): 0.588 ± 0.024 µM
12.4 ± 1.09 µM | CC(C)(CO)Nc1nc(-c2ccc(Cl)cc2)c2ccccc2n1 [Compound 7] | 
